Measured values taken from article PMC9237582 (Asian Journal of Pharmaceutical Sciences, 2022).

Legend:
NIH-3T3 cells = assay: Scratch test, TGF-β1-induced cell migration; assay type: cell-based, mouse; settings: TGF-β1 5 ng/ml, 48 h; vs TGF-β1 group
In short: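 NIH-3T3 fibroblasts were seeded in 12-well format, cultured 24 h, then scratched. After 24 h synchronisation, TGF-β1 (5 ng/ml) was added with test compound, SB431542 or a reference drug, and incubated 48 h. Wounds were photographed under an inverted microscope at 0, 24 and 48 h after drug addition.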

[1] = tested on: bleomycin-induced rat model of IPF; assay: Preliminary pharmacodynamics in bleomycin-induced rat model of IPF; assay type: in vivo; settings: Day 29, vs bleo group; same dosing
In short: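 Male Sprague–Dawley rats under chloral hydrate anaesthesia received intratracheal bleomycin (5 mg/kg in 0.1 ml saline), then were held upright and rotated 5 min; controls got saline. From day 1, test powder was insufflated at 10 mg/kg as Sal B once daily for 28 d. Comparators: same dose iv, reference drug intragastric 31.5 mg/kg, or air. On day 29, right lung lavaged (3× cold saline); left lung stored −80 °C for Hyp.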

[2] = tested on: NIH-3T3 mouse embryonic fibroblasts; assay: MTT assay; assay type: cell-based; settings: NIH3T3, 48 h
In short: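 NIH-3T3 cells were grown in high-glucose DMEM with 10% FBS and penicillin/streptomycin at 37 °C, 5% CO2, in 96-well format. Test compound was given at 25–200 µg/ml and a reference drug at 0.25–10 µM, for 48 h. MTT (5 mg/ml) was added for 4 h, dissolved in DMSO, and absorbance read at 490 nm.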

[3] = cited from earlier work
[4] = Lung tissue distribution study; assay type: in vivo, rat
In short: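 Male Sprague–Dawley rats (200 ± 20 g), fasted 12 h. Dose 10 mg/kg as Sal B, given either as dry powder or as iv solution. Powder was insufflated intratracheally under chloral hydrate anaesthesia (three 1.5 ml air pushes). Lungs were collected at 0.033–12 h (9 time points, n = 3 each) and homogenised 1:5 (g/ml) in iced saline. Homogenates were processed as for plasma and quantified by UPLC-MS/MS.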

[5] = Preliminary pharmacokinetic study in plasma; assay type: in vivo, rat
In short: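 Male Sprague–Dawley rats (200 ± 20 g, n = 6/group). Dose 10 mg/kg as Sal B, by intratracheal powder insufflation or iv solution. Suborbital blood was taken into heparin at 0.033–12 h, and plasma was spun 10 min at 4 °C. Ascorbic acid, internal standard and HCl were added, then ethyl acetate extraction. Dried extract was reconstituted in methanol-water 80:20 for UPLC-MS/MS; parameters came from concentration-time data.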

[6] = Sal B in rat lung tissue, 10 mg/kg as Sal B, iv solution or pulmonary DPI, n = 3
[7] = male, Sprague-Dawley, rat, lung tissue, iv, 10 mg/kg
[8] = Sal B in rat plasma, 10 mg/kg as Sal B, iv solution or pulmonary DPI, n = 6
[9] = male, Sprague-Dawley, rat, plasma, iv, 10 mg/kg

SMILES | effect on TGF-β1-induced cell migration (NIH-3T3 cells) | Hyp content in lung tissue homogenate [1] | IFN-γ content in BALF [1] | IL-1β content in BALF [1] | IL-4 content in BALF [1] | IL-6 content in BALF [1] | IL-18 content in BALF [1] | MDA content in lung tissue homogenate [1] | SOD activity in lung tissue homogenate [1] | TGF-β1 protein content in BALF [1] | serum MPO content [1] | further results
NC(=O)c1ccc(-c2nc(-c3ccc4c(c3)OCO4)c(-c3ccccn3)[nH]2)cc1 [SB431542] | significantly inhibited | – | – | – | – | – | – | – | – | – | – | –
COC(=O)c1ccc2c(c1)NC(=O)/C2=C(\Nc1ccc(N(C)C(=O)CN2CCN(C)CC2)cc1)c1ccccc1 [nidanib, nintedanib, reference compound] | significantly inhibited the migration of NIH-3T3 cells in a concentration dependent manner | significantly lower | significantly increased(P < 0.01) | significantly decreased | significantly decreased | significantly decreased | significantly decreased | significantly reduced | increased significantly | significantly decreased | significantly reduced | concentration with no significant effect on cell viability [2]: < 1000 nM
O=C(/C=C/c1ccc(O)c2c1[C@H](C(=O)O[C@H](Cc1ccc(O)c(O)c1)C(=O)O)[C@@H](c1ccc(O)c(O)c1)O2)O[C@H](Cc1ccc(O)c(O)c1)C(=O)O [Sal B, Salvianolic acid B] | – | significantly lower | not significantly different | significantly decreased | not significantly different | significantly decreased | significantly decreased | significantly reduced | increased significantly | significantly decreased | significantly reduced | absolute bioavailability of Sal B in previous studies [3]: 19.15%±7.44%; AUC0-∞ [4, 6]: 1898.5 ± 134.03 ng·h/g; Cmax [4, 6]: 13,150.38±619.02 ng/g; Lz [4, 6]: 0.77 ± 0.04 h⁻¹; Cmax [4, 7]: 13200 ng/g; MRT [4, 7]: 11.4 min; Tmax [4, 7]: 1.98 min; half-life [4, 7]: 54 ± 3 min; Cl/F [5, 8]: 41.5 ± 7.83 mL/min/kg; Lz (elimination of phase slope) [5, 8]: 0.45 ± 0.07 h⁻¹; Vz/F [5, 8]: 5.62 ± 1.47 L/kg; AUC(0-inf) [5, 9]: 6550 ± 1490 ng·h/mL; Cmax [5, 9]: 16400 ng/mL; MRT [5, 9]: 49.8 ± 6 min; Tmax [5, 9]: 1.98 min; half-life [5, 9]: 93.6 ± 16.8 min
